Assay results reported in ChEMBL document CHEMBL1136055, “3-Heteroaryl-2-pyridones: benzodiazepine site ligands with functional delectivity for alpha 2/alpha 3-subtypes of human GABA(A) receptor-ion channels” (J Med Chem, 2002).

Columns and labels:
[1] = target: T1, GABA-A receptor; alpha-1/beta-3/gamma-2 (Homo sapiens) (UniProt P14867+P18507+P28472); test: Modulatory effect on coapplication with GABA at human Gamma-aminobutyric acid A receptor alpha-1-beta-3-gamma-2 in Xenopus oocyte.
How it was run: (§1)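 Two-electrode voltage clamp of Xenopus oocytes transiently expressing human α1, α2 or α3 β3γ2S receptors. Test compound is co-applied with GABA at its EC20 (GABA range 4-30 µM). Result is the % change in GABA current, mean (SEM), n = 3-7, at the stated test compound concentration (µM).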

[2] = target: T2, GABA-A receptor; alpha-1/beta-3/gamma-2 (Homo sapiens, UniProt P14867+P18507+P28472); test: Displacement of [3H]Ro-151788 from human GABA-A receptor alpha-1-beta-3-gamma-2 subunits expressed in L(tk-) cells (<50% inhibition at 10 uM); type: cell-based
T2 sequence (P14867 whole entry): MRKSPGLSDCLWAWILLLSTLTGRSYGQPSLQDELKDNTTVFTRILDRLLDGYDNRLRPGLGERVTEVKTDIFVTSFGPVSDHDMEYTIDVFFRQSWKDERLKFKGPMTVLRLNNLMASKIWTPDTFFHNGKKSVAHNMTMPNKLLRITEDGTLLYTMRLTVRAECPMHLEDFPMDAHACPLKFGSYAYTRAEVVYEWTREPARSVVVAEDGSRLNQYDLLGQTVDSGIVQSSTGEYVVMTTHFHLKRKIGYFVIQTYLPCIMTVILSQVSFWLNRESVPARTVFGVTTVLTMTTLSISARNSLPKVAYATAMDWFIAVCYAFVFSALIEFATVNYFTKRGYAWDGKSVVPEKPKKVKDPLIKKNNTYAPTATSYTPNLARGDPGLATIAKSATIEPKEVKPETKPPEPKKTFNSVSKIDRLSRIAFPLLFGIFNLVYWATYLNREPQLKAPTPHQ
T2 sequence (P18507 whole entry): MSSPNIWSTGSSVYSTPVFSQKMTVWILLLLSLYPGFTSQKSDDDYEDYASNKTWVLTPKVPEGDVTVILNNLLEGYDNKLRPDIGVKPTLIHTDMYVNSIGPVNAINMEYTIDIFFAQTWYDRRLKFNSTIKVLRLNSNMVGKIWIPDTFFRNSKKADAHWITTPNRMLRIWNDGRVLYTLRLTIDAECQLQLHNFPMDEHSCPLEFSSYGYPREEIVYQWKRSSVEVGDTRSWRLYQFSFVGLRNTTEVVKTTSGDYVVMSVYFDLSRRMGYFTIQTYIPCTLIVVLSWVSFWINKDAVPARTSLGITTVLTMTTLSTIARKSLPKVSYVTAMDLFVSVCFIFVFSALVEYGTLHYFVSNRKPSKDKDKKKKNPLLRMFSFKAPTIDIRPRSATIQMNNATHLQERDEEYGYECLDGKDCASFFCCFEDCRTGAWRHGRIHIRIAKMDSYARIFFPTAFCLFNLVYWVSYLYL
T2 sequence (P28472 whole entry): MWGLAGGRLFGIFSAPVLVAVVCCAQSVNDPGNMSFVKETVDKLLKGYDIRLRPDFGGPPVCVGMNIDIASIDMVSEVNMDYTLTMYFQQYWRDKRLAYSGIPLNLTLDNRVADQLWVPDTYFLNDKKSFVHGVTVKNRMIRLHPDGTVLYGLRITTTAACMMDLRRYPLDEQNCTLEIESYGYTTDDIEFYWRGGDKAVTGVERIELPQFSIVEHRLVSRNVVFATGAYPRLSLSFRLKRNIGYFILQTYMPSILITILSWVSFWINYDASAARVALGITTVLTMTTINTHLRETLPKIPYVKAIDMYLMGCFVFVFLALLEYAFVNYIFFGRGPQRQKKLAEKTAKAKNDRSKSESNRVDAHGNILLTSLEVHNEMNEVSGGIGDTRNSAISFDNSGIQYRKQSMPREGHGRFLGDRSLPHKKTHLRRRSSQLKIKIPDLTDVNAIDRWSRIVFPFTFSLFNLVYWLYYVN

[3] = target: T3, GABA-A receptor; alpha-3/beta-3/gamma-2 (Homo sapiens, UniProt P18507+P28472+P34903); test: Binding affinity by displacement of [3H]Ro-151788 from recombinant human gamma-aminobutyric-acid A receptor alpha3,beta3,gamma2 stably expressed in L cells; type: cell-based
T3 sequence (P18507 whole entry): T2 sequence (P18507 whole entry)
T3 sequence (P28472 whole entry): T2 sequence (P28472 whole entry)
T3 sequence (P34903 whole entry): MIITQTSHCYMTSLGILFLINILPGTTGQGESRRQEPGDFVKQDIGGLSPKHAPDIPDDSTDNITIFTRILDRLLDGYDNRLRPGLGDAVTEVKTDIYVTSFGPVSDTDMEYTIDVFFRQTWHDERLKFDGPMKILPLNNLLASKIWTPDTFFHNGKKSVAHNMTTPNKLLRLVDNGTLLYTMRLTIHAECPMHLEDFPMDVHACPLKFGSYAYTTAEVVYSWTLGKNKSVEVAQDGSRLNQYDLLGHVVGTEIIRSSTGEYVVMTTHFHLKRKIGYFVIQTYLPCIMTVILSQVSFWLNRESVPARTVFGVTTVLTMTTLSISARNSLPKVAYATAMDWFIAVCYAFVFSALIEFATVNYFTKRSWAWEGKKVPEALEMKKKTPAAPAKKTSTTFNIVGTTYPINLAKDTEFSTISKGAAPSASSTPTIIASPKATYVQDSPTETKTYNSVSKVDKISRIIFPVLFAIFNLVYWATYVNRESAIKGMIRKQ
How it was run: (§2)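 Competition binding against [3H]Ro15-1788 on cloned human α1/α2/α3/α5 β3γ2S receptors stably expressed in L(tk-) cells. Six to eight test concentrations spaced in half-log steps. Ki given as mean (SEM), n = 3-5, reported to two significant figures.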

[4] = target: T4, GABA-A receptor; alpha-5/beta-3/gamma-2 (Homo sapiens, UniProt P18507+P28472+P31644); test: Inhibition of [3H]Ro-151788 binding to human GABA A receptor (alpha-5-beta-3-gamma-2) stably expressed in L(tk-) cells.; type: cell-based; how it was run: as §2
T4 sequence (P18507 whole entry): T2 sequence (P18507 whole entry)
T4 sequence (P28472 whole entry): T2 sequence (P28472 whole entry)
T4 sequence (P31644 whole entry): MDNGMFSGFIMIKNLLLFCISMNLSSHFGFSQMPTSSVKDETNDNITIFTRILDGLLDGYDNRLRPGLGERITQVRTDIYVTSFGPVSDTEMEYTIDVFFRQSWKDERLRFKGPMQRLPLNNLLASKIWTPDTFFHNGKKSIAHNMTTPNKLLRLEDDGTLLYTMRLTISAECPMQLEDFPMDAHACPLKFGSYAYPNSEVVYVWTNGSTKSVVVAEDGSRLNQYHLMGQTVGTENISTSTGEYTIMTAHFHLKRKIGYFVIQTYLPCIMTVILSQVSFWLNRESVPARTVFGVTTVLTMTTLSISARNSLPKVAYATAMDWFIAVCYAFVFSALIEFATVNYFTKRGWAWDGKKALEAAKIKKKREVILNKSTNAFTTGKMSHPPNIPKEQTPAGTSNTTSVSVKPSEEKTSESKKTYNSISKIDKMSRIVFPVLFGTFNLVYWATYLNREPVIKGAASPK

[5] = target: T5, GABA-A receptor; alpha-2/beta-3/gamma-2 (Homo sapiens, UniProt P18507+P28472+P47869); test: Displacement of [3H]Ro-151788 from human Gamma-aminobutyric acid A receptor alpha-2-beta-3-gamma-2 stably expressed in L(tk-) cells; type: cell-based; how it was run: as §2
T5 sequence (P18507 whole entry): T2 sequence (P18507 whole entry)
T5 sequence (P28472 whole entry): T2 sequence (P28472 whole entry)
T5 sequence (P47869 whole entry): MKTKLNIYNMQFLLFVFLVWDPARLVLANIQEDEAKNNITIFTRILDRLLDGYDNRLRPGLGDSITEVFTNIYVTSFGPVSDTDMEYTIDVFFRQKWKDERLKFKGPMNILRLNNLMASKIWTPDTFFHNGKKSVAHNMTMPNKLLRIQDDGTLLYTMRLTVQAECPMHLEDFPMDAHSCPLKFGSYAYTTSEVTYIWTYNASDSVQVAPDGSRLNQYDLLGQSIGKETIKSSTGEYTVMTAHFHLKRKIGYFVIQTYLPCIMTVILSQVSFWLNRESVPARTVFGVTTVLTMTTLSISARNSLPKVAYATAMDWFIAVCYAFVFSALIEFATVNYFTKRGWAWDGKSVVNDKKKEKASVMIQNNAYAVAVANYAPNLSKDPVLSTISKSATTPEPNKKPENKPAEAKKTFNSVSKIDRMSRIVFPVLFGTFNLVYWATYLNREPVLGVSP

[6] = target: GABA-A receptor; alpha-3/beta-3/gamma-2 (Homo sapiens) (UniProt P18507+P28472+P34903); test: Modulatory effect on coapplication with GABA at human Gamma-aminobutyric acid A receptor alpha-3-beta-3-gamma-2 in Xenopus oocytes.; type: cell-based; settings: Oocyte; how it was run: as §1
[7] = target: GABA-A receptor; alpha-2/beta-3/gamma-2 (Homo sapiens) (UniProt P18507+P28472+P47869); test: Modulatory effect on coapplication with GABA at human Gamma-aminobutyric acid A receptor alpha-2-beta-3-gamma-2 expressed inXenopus oocytes; type: cell-based; settings: Oocyte; how it was run: as §1
[8] = target: T4, GABA-A receptor; alpha-5/beta-3/gamma-2; test: Displacement of [3H]Ro-151788 from human GABA-A receptor alpha-5-beta-3-gamma-2 subunits expressed in L(tk-) cells; type: cell-based; how it was run: as §2
[9] = target: T5, GABA-A receptor; alpha-2/beta-3/gamma-2; test: Displacement of [3H]Ro-151788 from human GABA-A receptor alpha-2-beta-3-gamma-2 subunits expressed in L(tk-) cells (<50% inhibition at 2 uM); type: cell-based
[10] = target: T2, GABA-A receptor; alpha-1/beta-3/gamma-2; test: Displacement of [3H]Ro-151788 from human GABA-A receptor alpha-1-beta-3-gamma-2 subunits expressed in L(tk-) cells (<50% inhibition at 3 uM); type: cell-based
[11] = target: T2, GABA-A receptor; alpha-1/beta-3/gamma-2; test: Displacement of [3H]Ro-151788 from human GABA-A receptor alpha-1-beta-3-gamma-2 subunits expressed in L(tk-) cells (<50% inhibition at 100 uM); type: cell-based
[12] = target: T4, GABA-A receptor; alpha-5/beta-3/gamma-2; test: Displacement of [3H]Ro-151788 from human GABA-A receptor alpha-5-beta-3-gamma-2 subunits expressed in L(tk-) cells (<50% inhibition at 2 uM); type: cell-based
[13] = target: T1, GABA-A receptor; alpha-1/beta-3/gamma-2 (Homo sapiens); test: Modulatory effect on coapplication with GABA at human Gamma-aminobutyric acid A receptor alpha-1-beta-3-gamma-2 expressed in Xenopus oocytes; type: cell-based; settings: Oocyte; how it was run: as §1
[14] = target: T2, GABA-A receptor; alpha-1/beta-3/gamma-2; test: Inhibition of [3H]Ro-151788 binding to human GABA A receptor (alpha-1-beta-3-gamma-2) stably expressed in L(tk-) cells.; type: cell-based

SMILES | percent modulation of GABA EC20 response [1] | Ki [2] | Ki [3] | Ki [4] | Ki [5] | percent modulation of GABA EC20 response [6] | percent modulation of GABA EC20 response [7] | Ki [8] | Ki [9] | Ki [10] | Ki [11] | Ki [12] | EC20 [13] | Ki [14]
COC(=O)c1cc(-c2ccc(OC)cc2)c(-c2ccc(N(C)C)cc2)n(C)c1=O | 181% | > 3000 nM | 250 nM | > 667 nM | 600 nM | 132% | 81% |  |  |  |  |  |  | 
COc1ccc(-c2cc(-c3nc(C)no3)c(=O)n(C)c2-c2ccncc2)cc1 |  |  | > 1000 nM |  |  |  |  | > 667 nM | > 667 nM | > 1000 nM |  |  |  | 
COc1ccc(-c2cc(C#N)c(O)nc2-c2ccc(N(C)C)cc2)cc1 |  |  | > 30000 nM | > 667 nM | > 30000 nM |  |  |  |  |  | > 30000 nM |  |  | 
COc1ccc(-c2cc(C#N)c(=O)n(C)c2-c2ccc(N(C)C)cc2)cc1 | 7% |  | 860 nM |  | 1800 nM | 8% | -16% |  |  |  |  | > 667 nM |  | 
COc1ccc(-c2cc(-c3cccs3)c(=O)n(C)c2-c2ccncc2)cc1 |  |  | 15 nM | 350 nM | 23 nM | 36% | 15% |  |  |  |  |  | 9% | 30 nM
